Activity calls are given as the source filed them.
Legend:
Rattus norvegicus [1] = assay: Antianaphylactic activity against IgE-mediated rat passive cutaneous anaphylaxis (PCA) model after oral administration.; type: functional
Outline: (§1)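 Female Sprague-Dawley rats (~200 g) received rat anti-ovoalbumin IgE antiserum intradermally at four back sites. Drug in 2% gum arabic given po (10 mL/kg) 10 min or ip (5 mL/kg) 5 min before challenge. Blue-spot area measured at 30 min versus vehicle controls. ED50 by linear regression on at least three doses.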

Rattus norvegicus [2] = assay: Antianaphylactic activity against IgE-mediated rat passive cutaneous anaphylaxis (PCA) model after intraperitoneal administration.; type: functional; conditions: ip; outline: as §1
Cavia porcellus [3] = species: Cavia porcellus; assay: Inhibitory effect on Antigen-induced SRS-A (slow reacting substance of anaphylaxis) like material release from sensitized guinea pig lung fragments at a concentration of 10 E -8 M; type: functional
Outline: (§2)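 Lungs from ovoalbumin-sensitized guinea pigs were taken at 3 weeks and minced in Krebs' solution (0.1 g tissue/mL). Suspension incubated 15 min at 37 °C. Drug added, then ovoalbumin 1 μg 5 min later, for 15 min at 37 °C. SRS-A-like activity of the filtrate assayed on isolated guinea pig ileum, as % inhibition versus saline controls.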

Rattus norvegicus [4] = assay: Antianaphylactic activity at the bronchopulmonary level against IgE-mediated rat PPA model when administered orally.; type: functional; conditions: po
Outline: (§3)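 Rats passively sensitized iv with anti-ovoalbumin serum (1 mL/rat). Challenge was iv ovoalbumin 4 mg/kg. Bronchoconstriction measured as air overflow (Konzett-Rössler). Drug given po in 2% gum arabic (10 mL/kg) 30 min before, or iv in 10% DMSO (1 mL/kg) 15 min before. ED50 by linear regression.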

Cavia porcellus [5] = species: Cavia porcellus; assay: Inhibitory effect on Antigen-induced SRS-A (slow reacting substance of anaphylaxis) like material release from sensitized guinea pig lung fragments at a concentration of 10 E -6 M; type: functional; outline: as §2
Cavia porcellus [6] = assay: Aantianaphylactic activity at the bronchopulmonary level against IgG-mediated APA model of guinea pig when administered intraperitoneally.; type: functional; conditions: ip
Outline: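 Guinea pigs (either sex, 300-400 g) sensitized by a single ip dose of ovoalbumin in liquid petrolatum (20 mg/mL). Tested 3 weeks later. Drug given ip in 2% gum arabic (5 mL/kg) 30 min before aerosol challenge with 2% ovoalbumin. Read-out is delay to severe dyspnea in seconds, with 3 min cutoff. ED50 by linear regression.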

Cavia porcellus [7] = species: Cavia porcellus; assay: Inhibitory effect on Antigen-induced SRS-A (slow reacting substance of anaphylaxis) like material release from sensitized guinea pig lung fragments at a concentration of 10 E -7 M; type: functional; outline: as §2
Cavia porcellus [8] = species: Cavia porcellus; assay: Inhibitory effect on Antigen-induced SRS-A (slow reacting substance of anaphylaxis) like material release from sensitized guinea pig lung fragments at a concentration of 10 E -5 M; type: functional; outline: as §2
Rattus norvegicus [9] = assay: Antianaphylactic activity at the bronchopulmonary level against IgE-mediated rat PPA model when administered intravenously.; type: functional; conditions: iv; outline: as §3
Rattus norvegicus [10] = assay: Antianaphylactic activity against IgE-mediated rat PCA model after oral administration; Not active; type: functional, organism-based; outline: as §1
Cavia porcellus [11] = species: Cavia porcellus; assay: Inhibitory effect on Antigen-induced SRS-A (slow reacting substance of anaphylaxis) like material release from sensitized guinea pig lung fragments at a concentration of 10 E -4 M; type: functional; outline: as §2

Row | Compound | ED50 (Rattus norvegicus [1]) [mg/kg] | ED50 (Rattus norvegicus [2]) [mg/kg] | further results
1 | NCCO.O=C(O)C(=O)Nc1nc(-c2cc(-c3ccccc3)no2)cs1 | 0.6 | 0.24 | –
2 | CCOCCOC(=O)C(=O)Nc1nc(-c2cc(-c3ccccc3)on2)cs1 | 13 | 0.2 | –
3 | CCOCCOC(=O)C(=O)Nc1nc(-c2cc(-c3c(F)cccc3Cl)no2)cs1 | > 30 | 1.1 | –
4 | CCOCCOC(=O)C(=O)Nc1nc(-c2conc2C)cs1 | > 100 | > 100 | –
5 | CCOCCOC(=O)C(=O)Nc1nc(-c2cc(C)no2)cs1 [ASOBAMAST] | 1.3 | 0.04 | Inhibition (Cavia porcellus [3]): 18%; ED50 (Rattus norvegicus [4]): 4.7 mg/kg; Inhibition (Cavia porcellus [5]): 48%; ED50 (Cavia porcellus [6]): 185 mg/kg; Inhibition (Cavia porcellus [7]): 43%; Inhibition (Cavia porcellus [8]): 52%; ED50 (Rattus norvegicus [9]): 0.09 mg/kg
6 | O=C(Nc1nc(-c2cc(-c3c(F)cccc3Cl)no2)cs1)C(=O)OCc1ccccc1 | > 30 | > 30 | –
7 | COc1cc(-c2csc(NC(=O)C(=O)O)n2)on1.NCCO | 8 | 1.2 | –
8 | NCCO.O=C(O)C(=O)Nc1nc(-c2cc(-c3ccccc3)on2)cs1 | 2.6 | 0.23 | –
9 | CC(C)(C)OC(=O)C(=O)Nc1nc(-c2cc(-c3ccccc3)no2)cs1 | 7 | 9 | –
10 | NCCCC[C@H](N)C(=O)O.O=C(O)C(=O)Nc1nc(-c2cc(-c3ccccc3)no2)cs1 | 2.4 | 0.24 | –
11 | Cc1cc(-c2csc(NC(=O)C(=O)O)n2)on1.NCCCC[C@H](N)C(=O)O | 6 | 0.3 | –
12 | CCOC(=O)C(=O)Nc1nc(-c2cc(C)no2)cs1 | 0.7 | 0.2 | –
13 | CCOCCOC(=O)C(=O)Nc1nc(-c2cc(CO)on2)cs1 | 14 | 1.8 | –
14 | NCCO.O=C(O)C(=O)Nc1nc(-c2cc(-c3c(F)cccc3Cl)no2)cs1 | > 30 | 2.4 | –
15 | O=C(O)C(=O)Nc1nc(-c2cc(Br)no2)cs1 | > 30 | 3 | –
16 | Cc1cc(-c2csc(NC(=O)C(=O)O)n2)no1.NCCCC[C@H](N)C(=O)O | 17 | 1.7 | –
17 | CCOCCOC(=O)C(=O)Nc1nc(-c2cc(C(=O)OCC)no2)cs1 | 1.9 | 0.08 | –
18 | CCOCCOC(=O)C(=O)Nc1nc(-c2cc(C)on2)cs1 | 2 | 1.3 | –

Row | Compound | ED50 (Rattus norvegicus [1]) [mg/kg] | ED50 (Rattus norvegicus [2]) [mg/kg] | further results
19 | CCOCCOC(=O)C(=O)Nc1nc(-c2c(-c3c(F)cccc3Cl)noc2C)cs1 | > 30 | > 10 | –
20 | CCOCCOC(=O)C(=O)Nc1nc(-c2cc(Br)no2)c(CC)s1 | 9 | 3 | –
21 | NCCCC[C@H](N)C(=O)O.O=C(O)C(=O)Nc1nc(-c2conc2-c2ccccc2)cs1 | > 100 | > 100 | –
22 | CCOCCOC(=O)C(=O)Nc1nc(-c2cc(COC)no2)cs1 | 0.7 | 2.4 | –
23 | CCOCCOC(=O)C(=O)Nc1nc(-c2cc(Br)no2)cs1 | > 30 | 11 | –
24 | NCCO.O=C(O)C(=O)Nc1nc(-c2cc(CO)on2)cs1 | > 30 | > 100 | –
25 | CCOCCOC(=O)C(=O)Nc1nc(-c2c(-c3ccccc3)noc2C)cs1 | > 100 | > 10 | –
26 | CCOCCOC(=O)C(=O)Nc1nc(-c2cc(OCc3ccccc3)no2)cs1 | > 100 | 3.7 | –
27 | COCCOC(=O)C(=O)Nc1nc(-c2cc(Br)no2)cs1 | > 100 | 7 | –
28 | NCCO.O=C(O)C(=O)Nc1nc(-c2cc(Br)no2)cs1 | > 30 | 7 | –
29 | CCOCCOC(=O)C(=O)Nc1nc(-c2cc(OC)no2)cs1 | 11 | 3 | –
30 | NCCO.O=C(O)C(=O)Nc1nc(-c2cc(Cl)no2)cs1 | > 30 | > 30 | –
31 | NCCO.O=C(O)C(=O)Nc1nc(-c2conc2-c2c(F)cccc2Cl)cs1 | > 100 | 30 | –
32 | CCOCCOC(=O)C(=O)Nc1nc(-c2cc(Cl)no2)cs1 | > 30 | 6 | –
33 | NCCCC[C@H](N)C(=O)O.O=C(O)C(=O)Nc1nc(-c2cc(Br)no2)cs1 | 8 | 0.5 | –
34 | CCOC(=O)C(=O)Nc1nc(-c2cc(Br)no2)cs1 | > 100 | 12 | –
35 | NCCO.O=C(O)C(=O)Nc1nc(-c2cc(CO)no2)cs1 | 0.7 | 0.007 | –
36 | O=C([O-])c1cc(=O)c2c(OCC(O)COc3cccc4oc(C(=O)[O-])cc(=O)c34)cccc2o1.[Na+].[Na+] [CROMOLYN SODIUM] | – | 12 | ED50 (Rattus norvegicus [4]): > 100 mg/kg; Inhibition (Cavia porcellus [5]): 20%; ED50 (Cavia porcellus [6]): > 1000 mg/kg; ED50 (Rattus norvegicus [10]): inactive; Inhibition (Cavia porcellus [11]): 46%; Inhibition (Cavia porcellus [8]): 38%; ED50 (Rattus norvegicus [9]): 0.82 mg/kg

Reference: ChEMBL document CHEMBL1125874, “N-(4-Isoxazolylthiazol-2-yl)oxamic acid derivatives as potent orally active antianaphylactic agents” (1991)
